The text below walks through data of ChEMBL document CHEMBL1125789, “Synthesis and selective class III antiarrhythmic activity of novel N-heteroaralkyl-substituted 1-(aryloxy)-2-propanolamine and related propylamine derivatives” (J Med Chem, 1991).

Assay [1] is filed under the species Canis familiaris. Kind of assay: repolarization to reach -60mV, in canine Purkinje Fibers at a concentration of 0.3 uM at 1000 ms (simulating normal heart rate). It is filed as functional, Canis lupus familiaris, Purkinje fiber. In outline:
(§1)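 Purkinje fiber bundles were stimulated with square-wave current pulses of 2.0 ms at twice threshold and equilibrated for at least 1 h, or until action potential parameters were steady. Each concentration was superfused for 45-60 min to reach steady state. Action potentials were recorded at four to six sites per fiber, under control and after drug.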

For assay [2], the species on record is Canis familiaris. Nature of the assay: Repolarization to reach -60mV, in canine Purkinje Fibers at a concentration of 1.0 uM at 300 ms (simulating tachycardia). It is filed as functional, Canis lupus familiaris, Purkinje fiber. In outline:
(§2)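 Isolated canine Purkinje fiber bundles were driven by square-wave pulses 2.0 ms long at 2× threshold and equilibrated ≥1 h to steady state. Each concentration was superfused 45–60 min before recording, and action potentials were sampled at 4–6 sites per fiber in control and after drug, giving Vmax and APD to −60 mV.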

The species named for assay [3] is Canis familiaris. Kind of assay: Repolarization to reach -60mV, in canine Purkinje Fibers at a concentration of 0.3 uM at 300 ms (simulating tachycardia). It is filed as functional, Canis lupus familiaris, Purkinje fiber. In outline: as §2
Assay [4] is filed under the species Canis familiaris. Kind of assay: Maximum rate of rise of the upstroke of transmembrane potential, in canine Purkinje Fibers at a concentration of 0.3 uM at 300 ms (simulating tachycardia). It is filed as functional. On the set-up: unit not given here. As to conditions: Canis lupus familiaris, Purkinje fiber. In outline: as §2
Assay [5] is filed under the species Canis familiaris. Nature of the assay: Maximum rate of rise of the upstroke of transmembrane potential, in canine Purkinje Fibers at a concentration of 3.0 uM at 300 ms (simulating tachycardia). As to conditions: Canis lupus familiaris, Purkinje fiber. It is filed as functional. On the set-up: unit not given here. In outline: as §2
The species named for assay [6] is Canis familiaris. Kind of assay: Maximum rate of rise of the upstroke of transmembrane potential, in canine Purkinje Fibers at a concentration of 1.0 uM at 300 ms (simulating tachycardia). It is filed as functional. Set-up: unit not given here. The settings on record: Canis lupus familiaris, Purkinje fiber. In outline: as §2
For assay [7], the species on record is Canis familiaris. Nature of the assay: repolarization to reach -60mV, in canine Purkinje Fibers at a concentration of 1.0 uM at 1000 ms (simulating normal heart rate). It is filed as functional, Canis lupus familiaris, Purkinje fiber. In outline:
as §1

The species entered for assay [8] is Canis familiaris. Nature of the assay: repolarization to reach -60mV, in canine Purkinje Fibers at a concentration of 3.0 uM at 1000 ms (simulating normal heart rate). It is filed as functional, Canis lupus familiaris, Purkinje fiber. In outline: as §1
The species named for assay [9] is Canis familiaris. Nature of the assay: Repolarization to reach -60mV, in canine Purkinje Fibers at a concentration of 3.0 uM at 300 ms (simulating tachycardia). It is filed as functional, Canis lupus familiaris, Purkinje fiber. In outline:
as §2

Assay [10] is filed under the species Canis familiaris. Kind of assay: Maximum rate of rise of the upstroke of transmembrane potential, in canine Purkinje Fibers at a concentration of 0.3 uM at 1000 ms (simulating normal heart rate). On the set-up: unit not given here. The settings on record: Canis lupus familiaris, Purkinje fiber. It is filed as functional. In outline:
as §2

The species named for assay [11] is Canis familiaris. Kind of assay: Maximum rate of rise of the upstroke of transmembrane potential, in canine Purkinje Fibers at a concentration of 3.0 uM at 1000 ms (simulating normal heart rate). It is filed as functional. On the set-up: unit not given here. As to conditions: Canis lupus familiaris, Purkinje fiber. In outline:
as §2

The species entered for assay [12] is Canis familiaris. Kind of assay: Maximum rate of rise of the upstroke of transmembrane potential, in canine Purkinje Fibers at a concentration of 1.0 uM at 1000 ms (simulating normal heart rate). It is filed as functional. Set-up: unit not given here. The settings on record: Canis lupus familiaris, Purkinje fiber. In outline: as §2
Assay [13] concerns Canis familiaris. Nature of the assay: Heart beat by the compound in open chest anesthetized dog, after iv administration at a dose of 5.0 mg/kg. It is filed as functional, Canis lupus familiaris. On the set-up: unit not given here. In outline: (§3)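 Hemodynamics (heart rate, mean arterial pressure) recorded in pentobarbital-anesthetized (30 mg/kg iv, 5 mg/kg per h maintenance) open-chest mongrel dogs during the refractoriness study at BCL 300 ms. Readings were taken before and after iv or intraduodenal compound and expressed as change from control.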

Assay [14] relates to Canis familiaris. Nature of the assay: Ventricular conduction time by the compound in open chest anesthetized dog, after iv administration at a dose of 5.0 mg/kg. It is filed as functional, Canis lupus familiaris, Heart. On the set-up: unit not given here. In outline: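 Mongrel dogs were anesthetized with sodium pentobarbital (30 mg/kg iv, then 5 mg/kg per h), the chest opened, and the heart paced at BCL 300 ms. Compound was given iv or intraduodenally. Ventricular conduction time was taken as the interval between electrograms at the proximal and distal sites of the recording electrode array. 2-5 dogs per dose.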

The subject of assay [15] is Canis familiaris. Nature of the assay: Ventricular effective refractory period by the compound in open chest anesthetized dog, after iv administration at a dose of 5.0 mg/kg. It is filed as functional, Canis lupus familiaris, Heart. On the set-up: unit not given here.
For assay [16], the system named is Canis familiaris. Kind of assay: Atrial effective refractory period by the compound in open chest anesthetized dog, after iv administration at a dose of 5.0 mg/kg. It is filed as functional, Canis lupus familiaris, Cardiac atrium. On the set-up: unit not given here. In outline: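 Open-chest mongrel dogs under sodium pentobarbital anesthesia (30 mg/kg iv plus 5 mg/kg per h), paced at basic cycle length 300 ms. Atrial effective refractory period was determined by electrical stimulation before and after iv or intraduodenal compound and reported as change from control.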

The test system of assay [17] is Canis familiaris. Kind of assay: Mean arterial pressure by the compound in open chest anesthetized dog, after iv administration at a dose of 5.0 mg/kg. It is filed as functional, Canis lupus familiaris, Artery. On the set-up: unit not given here. In outline: as §3
Assay [18] relates to Canis familiaris. Kind of assay: Atrial conduction time by the compound in open chest anesthetized dog, after iv administration at a dose of 5.0 mg/kg. On the set-up: unit not given here. It is filed as functional, Canis lupus familiaris, Cardiac atrium. In outline:
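Mongrel dogs anesthetized with sodium pentobarbital (30 mg/kg iv, then 5 mg/kg per h), chest opened, paced at BCL 300 ms. Atrial conduction time was taken as the interval between electrograms recorded at the proximal and distal sites of the atrial recording electrode array, before and after iv or intraduodenal dosing. Values are changes from control.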

Assay [19] is filed under the species Canis familiaris. Nature of the assay: Maximum rate of rise of the upstroke of transmembrane potential, in canine Purkinje Fibers at a concentration of 0.10 uM at 1000 ms (simulating normal heart rate). It is filed as functional. As to conditions: Canis lupus familiaris, Purkinje fiber. In outline:
as §2

The species named for assay [20] is Canis familiaris. Kind of assay: Repolarization to reach -60mV, in canine Purkinje Fibers at a concentration of 0.10 uM at 300 ms (simulating tachycardia). It is filed as functional, Canis lupus familiaris, Purkinje fiber. In outline: as §2
The species entered for assay [21] is Canis familiaris. Kind of assay: Maximum rate of rise of the upstroke of transmembrane potential, in canine Purkinje Fibers at a concentration of 0.10 uM at 300 ms (simulating tachycardia). It is filed as functional. The settings on record: Canis lupus familiaris, Purkinje fiber. In outline: as §2
The species named for assay [22] is Canis familiaris. Kind of assay: repolarization to reach -60mV, in canine Purkinje Fibers at a concentration of 0.10 uM at 1000 ms (simulating normal heart rate). It is filed as functional, Canis lupus familiaris, Purkinje fiber. In outline: as §1

Turning to `CN(Cc1ccc2cc(NS(C)(=O)=O)ccc2n1)CC(O)COc1ccc(NS(C)(=O)=O)cc1` (stereo not drawn), the APD in [1] is 42%; in [2], 17%; in [3], 13%; in assay [7] it was 55%; in [8], 66%; in assay [9] it was 18%. Besides, the Vmax was -2 in [4]; -1 in [5]; -4 in assay [6]; -12 in assay [10]; -6 in assay [11]; -10 in assay [12].

On to `CN(Cc1ccc2ccccc2n1)C[C@@H](O)COc1ccc(NS(C)(=O)=O)cc1`, for which the APD in assay [1] is 25%; in assay [2], 22%; in assay [3] it was 12%; in assay [7], 48%; in assay [8] it was 70%; in assay [9], 27%. Further, the Vmax in [4] is -4; in assay [5], -1; in assay [6], -9; in assay [10], 9; in [11], 4; in [12], 6.

Regarding `CN(CCCOc1ccc(NS(C)(=O)=O)cc1)Cc1ccc2ccccc2n1`, in assay [13], the HR is reported as -23. Further, the VCT in assay [14] is 1. The molecule also returned a VERP in assay [15] of 30. Also, in [16], the AERP came out at 52. Besides, in assay [17], the MBP was -11. For the same molecule, the Vmax in [5] was 3; in assay [11], 5. The APD was 45% in assay [8] and 22% in [9]. Also, in [18], the ACT is -6.

In the case of `CS(=O)(=O)Nc1ccc(OCCCN(Cc2ccc3cc(NS(C)(=O)=O)ccc3n2)C2CCCC2)cc1`, the Vmax in assay [19] was 7; in assay [21], 8. Besides, the APD was 13% in assay [20] and 30% in assay [22].
